Laboratory results: ChEMBL document CHEMBL3045304, “Sesquiterpene lactones with potential use as natural herbicide models. 2. guaianolides” (2000)
Activity calls are given as the source filed them.

Assays:
[1] = tested on: Solanum lycopersicum; test: Stimulation of root length of Solanum lycopersicum cv. Tres Cantos (tomato) at 0.1 mM or 1 mM after 5 days relative to untreated control; type: functional
In short: (§1)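 Lettuce and tomato seeds, 25 per dish on filter paper, received 5 mL test solution. Incubation was 5 days in the dark at 25 °C, with four replicates per concentration. Solutions were made at 10^-3 or 10^-4 M in 10 mM MES, diluted serially, and adjusted to pH 6.0. Parallel controls were run. Results are % difference from control.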

[2] = tested on: Triticum aestivum; test: Stimulation of germination of Triticum aestivum cv. Cortex (wheat) at 0.1 mM or 1 mM after 5 days relative to untreated control; type: functional
In short: (§2)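 Wheat: 10 seeds per dish on filter paper with 5 mL test solution, 5 days in the dark at 25 °C, 10 replicates per concentration. Stock test solutions were 10^-3 or 10^-4 M in 10 mM MES, with lower levels made by dilution, all at pH 6.0. Parallel controls were run. Output is % difference from control.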

[3] = tested on: Triticum aestivum; test: Inhibition of root length of Triticum aestivum cv. Cortex (wheat) at 0.1 mM or 1 mM after 5 days relative to untreated control; type: functional; in short: as §2
[4] = tested on: Solanum lycopersicum; test: Stimulation of hypocotyl length of Solanum lycopersicum cv. Tres Cantos (tomato) at 0.1 mM or 1 mM after 5 days relative to untreated control; type: functional; in short: as §1
[5] = tested on: Lactuca sativa; test: Inhibition of germination of Lactuca sativa cv. Roman (lettuce) at 0.1 mM or 1 mM after 5 days relative to untreated control; type: functional; in short: as §1
[6] = tested on: Lactuca sativa; test: Stimulation of germination of Lactuca sativa cv. Roman (lettuce) at 0.1 mM or 1 mM after 5 days relative to untreated control; type: functional; in short: as §1
[7] = tested on: Solanum lycopersicum; test: Inhibition of root length of Solanum lycopersicum cv. Tres Cantos (tomato) at 0.1 mM or 1 mM after 5 days relative to untreated control; type: functional; in short: as §1
[8] = tested on: Lepidium sativum; test: Inhibition of root length of Lepidium sativum at 0.1 mM or 1 mM after 4 days relative to untreated control
[9] = tested on: Lepidium sativum; test: Stimulation of hypocotyl length of Lepidium sativum at 0.1 mM or 1 mM after 5 days relative to untreated control; type: functional
[10] = tested on: Solanum lycopersicum; test: Stimulation of germination of Solanum lycopersicum cv. Tres Cantos (tomato) at 0.1 mM or 1 mM after 5 days relative to untreated control; type: functional; in short: as §1
[11] = tested on: Lactuca sativa; test: Stimulation of root length of Lactuca sativa cv. Roman (lettuce) at 0.1 mM or 1 mM after 5 days relative to untreated control; type: functional; in short: as §1
[12] = tested on: Lactuca sativa; test: Inhibition of hypocotyl length of Lactuca sativa cv. Roman (lettuce) at 0.1 mM or 1 mM after 5 days relative to untreated control; type: functional; in short: as §1
[13] = tested on: Solanum lycopersicum; test: Inhibition of germination of Solanum lycopersicum cv. Tres Cantos (tomato) at 0.1 mM or 1 mM after 5 days relative to untreated control; type: functional; in short: as §1
[14] = tested on: Triticum aestivum; test: Stimulation of hypocotyl length of Triticum aestivum cv. Cortex (wheat) at 0.1 mM or 1 mM after 5 days relative to untreated control; type: functional; in short: as §2
[15] = tested on: Lepidium sativum; test: Inhibition of hypocotyl length of Lepidium sativum at 0.1 mM or 1 mM after 4 days relative to untreated control
[16] = tested on: Lactuca sativa; test: Inhibition of root length of Lactuca sativa cv. Roman (lettuce) at 0.1 mM or 1 mM after 5 days relative to untreated control; type: functional; in short: as §1
[17] = tested on: Lepidium sativum; test: Inhibition of germination of Lepidium sativum at 0.1 mM or 1 mM after 4 days relative to untreated control; set-up: scale not given: the % may be the effect or the level left
[18] = tested on: Triticum aestivum; test: Stimulation of root length of Triticum aestivum cv. Cortex (wheat) at 0.1 mM or 1 mM after 5 days relative to untreated control; type: functional; in short: as §2
[19] = tested on: Lepidium sativum; test: Inhibition of germination of Lepidium sativum at 0.1 mM or 1 mM after 5 days relative to untreated control; type: functional
[20] = tested on: Lepidium sativum; test: Stimulation of root length of Lepidium sativum at 0.1 mM or 1 mM after 5 days relative to untreated control; type: functional
[21] = tested on: Triticum aestivum; test: Inhibition of germination of Triticum aestivum cv. Cortex (wheat) at 0.1 mM or 1 mM after 5 days relative to untreated control; type: functional; in short: as §2
[22] = tested on: Solanum lycopersicum; test: Inhibition of hypocotyl length of Solanum lycopersicum cv. Tres Cantos (tomato) at 0.1 mM or 1 mM after 5 days relative to untreated control; type: functional; in short: as §1
[23] = tested on: Lactuca sativa; test: Stimulation of hypocotyl length of Lactuca sativa cv. Roman (lettuce) at 0.1 mM or 1 mM after 5 days relative to untreated control; type: functional; in short: as §1
[24] = tested on: Triticum aestivum; test: Inhibition of hypocotyl length of Triticum aestivum cv. Cortex (wheat) at 0.1 mM or 1 mM after 5 days relative to untreated control; type: functional; in short: as §2
[25] = tested on: Allium cepa; test: Stimulation of germination of Allium cepa cv. Valenciana (onion) at 0.1 mM or 1 mM after 7 days relative to untreated control
[26] = tested on: Allium cepa; test: Inhibition of hypocotyl length of Allium cepa cv. Valenciana (onion) at 0.1 mM or 1 mM after 7 days relative to untreated control
[27] = tested on: Lepidium sativum; test: Inhibition of germination of Lepidium sativum at 0.1 mM or 1 mM after 4 days relative to untreated control
[28] = tested on: Allium cepa; test: Inhibition of root length of Allium cepa cv. Valenciana (onion) at 0.1 mM or 1 mM after 5 days relative to untreated control; type: functional
[29] = tested on: Allium cepa; test: Stimulation of hypocotyl length of Allium cepa cv. Valenciana (onion) at 0.1 mM or 1 mM after 7 days relative to untreated control
[30] = tested on: Allium cepa; test: Stimulation of root length of Allium cepa cv. Valenciana (onion) at 0.1 mM or 1 mM after 7 days relative to untreated control
[31] = tested on: Allium cepa; test: Inhibition of germination of Allium cepa cv. Valenciana (onion) at 0.1 mM or 1 mM after 5 days relative to untreated control; type: functional
[32] = tested on: Allium cepa; test: Stimulation of germination of Allium cepa cv. Valenciana (onion) at 0.1 mM or 1 mM after 5 days relative to untreated control; type: functional

C=C1CC[C@H]2C(=C)CC[C@H]3C(=C)C(=O)O[C@@H]3[C@@H]12 [DEHYDROCOSTUSLACTONE]
>40%: Activity [2] | inhibition (INH) [3] | inhibition (INH) [8] | Activity [9] | inhibition (INH) [15] | Activity [18] | Activity [20] | inhibition (INH) [21]
<20%: inhibition (INH) [12] | Activity [23]
inactive: Activity [1] | Activity [4] | inhibition [7] | Activity [10] | Activity [11] | inhibition [13] | inhibition [16] | inhibition [22]
20%: inhibition (INH) [5] | Activity [6] | Activity [14] | Activity [17] | inhibition (INH) [19] | inhibition (INH) [24]

C=C1C(=O)O[C@H]2[C@H]1CCC(=C)[C@]1(O)C[C@@H](O)C(=C)[C@]21O
<20%: inhibition (INH) [3] | inhibition (INH) [8] | Activity [10] | Activity [11] | inhibition (INH) [13] | Activity [14] | inhibition (INH) [16] | Activity [18] | Activity [20] | inhibition (INH) [24]
20%: inhibition (INH) [12] | Activity [23]
inactive: Activity [1] | Activity [25] | Activity [2] | inhibition [26] | Activity [4] | inhibition [5] | Activity [27] | inhibition [27] | Activity [6] | inhibition [7] | Activity [9] | inhibition [28] | inhibition [15] | Activity [29] | Activity [30] | inhibition [21] | inhibition [22] | inhibition [31]

C=C1[C@@H]2[C@H]3OC(=O)[C@@H](CO)[C@@H]3CCC(=C)[C@@H]2C[C@H]1O
20%: inhibition (INH) [8] | Activity [11] | inhibition (INH) [16] | Activity [20]
<20%: inhibition (INH) [5] | Activity [6] | Activity [9] | inhibition (INH) [15]
inactive: Activity [1] | Activity [25] | Activity [2] | inhibition [26] | inhibition [3] | Activity [4] | Activity [27] | inhibition [27] | inhibition [7] | Activity [10] | inhibition [13] | inhibition [28] | Activity [14] | Activity [18] | Activity [29] | Activity [30] | inhibition [21] | inhibition [22] | inhibition [31] | inhibition [24]
>40%: inhibition (INH) [12] | Activity [23]

C=C1C(=O)O[C@H]2[C@H]1CCC(=C)[C@]13C[C@@H](O)C(=C)[C@]21OC(C)(C)O3
<20%: inhibition (INH) [3] | inhibition (INH) [5] | Activity [6] | Activity [14] | Activity [18] | inhibition (INH) [24]
inactive: Activity [1] | Activity [2] | inhibition [26] | Activity [4] | inhibition [7] | Activity [10] | inhibition [12] | inhibition [13] | Activity [32] | inhibition [28] | Activity [29] | Activity [30] | inhibition [21] | inhibition [22] | Activity [23] | inhibition [31]
20%: Activity [11] | inhibition (INH) [16] | Activity [17] | inhibition (INH) [19]
>40%: inhibition (INH) [8] | Activity [9] | inhibition (INH) [15] | Activity [20]
